Assay outcomes as filed in PubChem BioAssay.
Shown is part of a subset that was picked to be rich in hits.
CHOP inh: CHOP inhibition in unfolded protein response; inhibition, % at 10 µM; AID 2732; 220,000 tested, 3.8% active; CHO-K1 CHOP-promoter luciferase, tunicamycin-induced, 15-18 h;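 active means compounds that reduced the stress-induced luciferase reporter signal by more than about 70% of percent inhibition, limit read from the data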
UPR XBP1 act: adaptive UPR (XBP1) activation; CHO-XBP1 luciferase reporter, IRE1-XBP1 UPR activation, luminescence; percent of tunicamycin response, DMSO as zero; 330,000 tested, 0.33% active; activation, % at 20 µM; AID 463104;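 active means versus positive control, 20 µM dose yields 30% or more activation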
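Signal: luciferase luminescence; Assay system: CHO-XBP1 luciferase reporter cells; Amount: one thousand reporter cells per well; Dosing: 20 µM single concentration, DMSO 1%; Benchmarks: high control tunicamycin 10 µg/mL final, low control DMSO vehicle only; Schedule: 6 h compound exposure at 37 °C, 5% CO2; Evaluation: percent activation relative to tunicamycin reference.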
Jurkat NFkB inh: lowers PMA/ionomycin-induced NF-kB signal in Jurkat cells; 330,000 tested, 0.53% active; PMA/ionomycin-induced NF-kB luciferase reporter, luminescence; inhibition, % at 4 µM; in the data active means inhibition above about 50%
UPR CHOP act: apoptotic UPR (CHOP) activation. CHO-CHOP luciferase reporter, luminescence; percent of tunicamycin response over DMSO baseline. activation, % at 10 µM. 330,000 tested, 0.34% active. AID 449763;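 active means at 10 µM dose, activation of 40% or more, normalized to positive control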
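measured by = luciferase luminescence | assay system = CHO-CHOP cells, stable luciferase reporter of PERK-eIF2a-CHOP signalling | amount = 500 reporter cells seeded per well | timing = 6 h compound exposure at 37 °C after overnight seeding | controls = positive tunicamycin 10 µg/mL, negative DMSO alone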
697 NFkB inh: inhibitors of the PMA/ionomycin-induced NF-kB reporter in 697 B cells; 330,000 tested, 0.33% active; 697 B-cell NF-kB luciferase reporter, 16 h; inhibition, % at 4 µM; in the data active means inhibition above about 35%
697 NFkB conf: lowers PMA/ionomycin-induced NF-kB signal in 697 B cells; shares compounds with 697 NFkB inh; 697 B-cell NF-kB luciferase, 16 h; inhibition, % at 4 µM; 2,000 tested, 35% active; AID 449746; in the data active means inhibition mostly above about 28%, no sharp cut-off; inactive means mostly below about 22%
Numbers stand for hits; . = inactive; / = not tested or not shown.

SMILES | CHOP inh | UPR XBP1 act | Jurkat NFkB inh | UPR CHOP act | 697 NFkB inh | 697 NFkB conf
CC(C)Cc1nnc(NC(=O)CCC(=O)Nc2ccccc2)s1 | / | . | . | . | . | /
O=C(C1COc2ccccc2O1)N1CCN(Cc2ccc(Br)cc2F)CC1 (centres undefined) | / | . | . | . | . | /
Cc1ccc(OCC(O)Cn2c3ccccc3c3ccccc32)cc1 (centres undefined) | . | . | . | . | . | /
O=C(CSc1ncnc2c1cnn2-c1ccccc1)Nc1ccc2c(c1)OCO2 | . | . | . | . | . | /
CCOC(=O)C1(Cc2ccccc2)CCCN(C2CCCC2)C1 (centres undefined) | . | . | . | . | . | /
Cc1c(NC(=O)c2cc(-c3cccs3)nc3ccccc23)c(=O)n(-c2ccccc2)n1C | . | . | . | . | 39.1 | .
CN(C)C(=O)CCc1nc(-c2ccc(C(C)(C)C)cc2)no1 | . | . | . | . | 81.4 | 77.2
Cc1ccccc1C(=O)Nc1ccnn1C1CCN(Cc2ccccn2)CC1 | / | . | . | . | . | /
CCOC(=O)C(=O)Nc1ccc(F)cc1 | . | . | . | . | . | /
CC(=O)Nc1sc2c(c1C(c1ccc(F)cc1)N1CCOCC1)CCCC2 (centres undefined) | . | . | . | . | 37 | .
O=C(Nc1cccc(Br)c1)c1ccc2c(c1)SC1=NS(=O)(=O)CCN12 | / | . | . | . | 46.0 | 40.6
N=c1ccn2c(n1)O[C@H]1[C@H](O)[C@@H](CO)O[C@H]12 | / | . | . | . | 52.0 | 44.8
O=C(Nc1ccc2ccccc2c1)c1cc(F)c(F)cc1Cl | / | . | . | . | . | /
CC(=O)C1=C(C)NC(=O)NC1c1ccccc1OCC(=O)NCCc1ccccc1 (centres undefined) | . | . | . | . | . | /
CC(C)(C)c1ccc(-c2noc(CCC(=O)NCC3CCCO3)n2)cc1 (centres undefined) | 89.5 | . | . | . | 95.9 | 87.5
O=C(c1cccc(C(F)(F)F)c1)C1CCCN(C(=O)c2cc(C3CC3)[nH]n2)C1 (centres undefined) | / | . | . | . | . | /
CC(C)(C)c1ccc(-c2noc(CCC(=O)Nc3cccnc3)n2)cc1 | / | . | . | . | 90.8 | 91.3
CCC1CSC(Nc2ccc(C(=O)/C=C/c3ccc(OC)c(OC)c3)cc2)=N1 (centres undefined) | . | . | . | . | . | /
CCc1ccc2nc(Nc3nc(COC)cc(=O)[nH]3)nc(C)c2c1 | . | . | . | . | 42 | 38
O=C(NCCS(=O)(=O)N1CCN(c2ccccc2)CC1)C1CCCC1 | / | . | . | . | . | /
CCOc1ccc(NC(=O)CN(C)C(=O)c2ccc(N3CCCCCC3)c([N+](=O)[O-])c2)cc1OCC | / | . | . | . | 42 | .
Cc1nn(-c2ccccc2)c2c1C(c1ccc([N+](=O)[O-])cc1)C(C#N)=C(N)O2 (centres undefined) | . | . | . | . | . | /
CCCCN(C)C(=O)CNC(=O)c1nn(-c2ccc(OC)cc2OC)c(=O)c2ccccc12 | / | . | . | . | . | /
O=C(COc1ccc(F)cc1)N1c2ccccc2CCc2ccccc21 | . | . | . | . | . | /
O=S(=O)(NC(=NCc1ccccc1)c1ccccc1)c1ccccc1 | / | . | . | . | . | /
SMILES | CHOP inh | UPR XBP1 act | Jurkat NFkB inh | UPR CHOP act | 697 NFkB inh | 697 NFkB conf
COc1ccc(CNc2oc(COc3ccccc3Cl)nc2C#N)cc1 | . | . | . | . | . | /
CC(C)(C)c1ccc(-c2noc(CCC(=O)N3CCOCC3)n2)cc1 | . | . | . | . | 51.7 | 36.7
COc1ccc(/C=N/NC(=S)Nc2cc(C(F)(F)F)ccc2Cl)cc1 | . | . | . | . | . | /
O=C(CCC(=O)N1CCN(Cc2ccc(F)cc2)CC1)Nc1nnc(C2CCCCC2)s1 | / | . | . | . | . | /
COc1ccc(NC(=S)NCc2ccccc2)c(OC)c1 | / | . | . | . | 42.8 | 29.9
Cc1noc(COc2ccccc2OCC(N)=O)c1Cl | . | . | . | . | 38 | .
COc1ccc(NC(=O)C2CCCN2C(=O)OCc2ccccc2)c(OC)c1 (centres undefined) | . | . | . | . | 35.8 | .
COCc1cc(C)nc2sc(C(=O)Nc3cccc(OC)c3)c(N)c12 | / | . | . | . | . | /
O=C(CCN1C(=O)C2C3C=CC(C3)C2C1=O)N1CC(=O)N(CCc2ccccc2)C(=O)C1 (centres undefined) | . | . | . | . | . | /
CC(C)[C@H](N)c1nnc(SCC(=O)c2ccc(Cl)cc2)o1 | . | . | . | . | 58.0 | 35.3
